# Screening results (PubChem)
# Compounds with a hit are over-represented: about 3.1% of the library has one in this group of screens.
# GalR3 antagonist: antagonists of human GalR3; O60755; HEK293 GalR3-CNG cAMP membrane potential fluorescence; galR3 body fused to GalR1 C-terminus; inhibition, % at 3 µM; 360,000 compounds, 0.44% hits; AID 651719;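 active means inhibition above the screen-wide average plus 3 SD, cut at about 13% in these data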;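 further: forskolin and galanin both at EC90 stimulate the cells; cAMP rise reported by CNG channel membrane potential dye signal; 0% = forskolin plus galanin with DMSO and 100% = forskolin alone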
# GPR7 antag: human neuropeptides B/W receptor 1 antagonism. 290,000 compounds, 1.1% hits. GPR7-expressing cells, fluorescence antagonist assay. P48145. inhibition, % at 4.4 µM. AID 1861; in the data active means inhibition above about 16%, passing the limit was not always enough;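 further: cells stimulated with the agonist NPW; 0% = agonist with vehicle and 100% = vehicle without agonist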
# OX1R antag-1: antagonists of human orexin 1 receptor (OX1R) | OX1R-expressing cells, FRET antagonist read-out | inhibition, % at 6.6 µM | 330,000 compounds, 1.8% hits; in the data active means inhibition mostly above about 38%, no sharp cut-off; inactive means mostly below about 40%;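 further: 0% = agonist challenge alone and 100% = reference antagonist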
# Target sequence (O43613 whole entry, looked up): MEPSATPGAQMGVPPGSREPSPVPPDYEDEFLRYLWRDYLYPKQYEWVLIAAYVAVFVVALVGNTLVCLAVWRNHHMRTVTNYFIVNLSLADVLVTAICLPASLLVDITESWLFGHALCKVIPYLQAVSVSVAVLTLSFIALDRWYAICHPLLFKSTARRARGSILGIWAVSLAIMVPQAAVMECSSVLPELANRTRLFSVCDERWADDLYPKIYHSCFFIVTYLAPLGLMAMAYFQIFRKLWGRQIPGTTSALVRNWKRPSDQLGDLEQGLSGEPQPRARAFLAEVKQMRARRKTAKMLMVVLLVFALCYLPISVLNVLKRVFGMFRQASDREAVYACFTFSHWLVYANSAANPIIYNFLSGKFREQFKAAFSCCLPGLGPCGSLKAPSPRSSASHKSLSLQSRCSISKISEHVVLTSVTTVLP
# OX1R antag-2: antagonists of human orexin 1 receptor | CHO/OX1R cells, Fluo-8 calcium fluorescence, orexin A | inhibition, % at 5 µM | 330,000 compounds, 0.43% hits;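 active means inhibition above its plate's threshold, mean inhibition of all tested compounds on the plate plus 3 SD, cut at about 37% in these data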;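 further: 0% = orexin A challenge wells and 100% = SB-334867-A antagonist wells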
# CHO parental Ca: signal in parental CHO cells, OX1R antagonist counter-screen; 330,000 compounds, 0.63% hits; inhibition, % at 5.6 µM; parental CHO-K1, ATP-induced calcium, Fluo-8 fluorescence;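 active means inhibition above that plate's mean sample inhibition plus 3 SD, cut at about 26% in these data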;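 further: 0% = ATP-challenged DMSO wells and 100% = DMSO wells without ATP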
#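 Material: Parental CHO cells | Reagent: ATP | Compound dosing: Single nominal dose of 5.6 µM per compound | Detection: Intracellular calcium via Fluo-8 no-wash fluorescent dye | Read-out: % inhibition of ATP-induced calcium mobilization | Benchmarks: Low control ATP plus DMSO, high control DMSO only | Replicates: Singlicate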
# GalR3 antag conf: confirmation of human galanin receptor 3 antagonists | shares compounds with GalR3 antagonist | 1,600 compounds, 59% hits | HEK293 GalR3 CNG cAMP biosensor, membrane potential fluorescence; galR3 fused to GalR1 carboxy tail; challenged with forskolin and galanin at EC90 | inhibition, % at 3 µM;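 active means inhibition above the primary screen's cutoff, the mean inhibition of all screened compounds plus 3 SD, cut at about 13% in these data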;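 further: 0% = forskolin plus galanin and 100% = forskolin alone with DMSO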
# HEK-CNG parental: counter-screen for GalR3 antagonists: nonspecific agonists in parental HEK-CNG cells. HEK293-CNG parental cells, cAMP membrane potential fluorescence; normalised: DMSO wells 0%, forskolin wells 100%. activation, % at 3 µM. 1,600 compounds, 10% hits. shares compounds with GalR3 antagonist; in the data active means activation above about 1.3%
# Active calls of the source: *; · = no result given.
SMILES,GalR3 antagonist,GPR7 antag,OX1R antag-1,OX1R antag-2,CHO parental Ca,GalR3 antag conf,HEK-CNG parental
Cc1ccccc1C(=O)N[C@H](C(=O)N1CCC[C@H]1C(=O)NC1CCCC1)C1CCCCC1,-7.9,·,·,·,·,·,·
COc1cccc(CN2CCC2(C)C(=O)Nc2ccc(C)c(O)c2)c1F (stereo not drawn),-6.0,·,·,·,·,·,·
C[C@@H]1CN(c2ccc(N3CCNC[C@@H]3C)cc2C#N)CCN1Cc1ccccc1,-8.3,·,·,·,·,·,·
CC(C)(C)c1ccc(C(=O)NCc2nnc(SCC(=O)N3CCCC3)o2)cc1,-8.2,·,·,·,·,·,·
CCCC(=O)OC[C@H]1CN(C2CCCC2)S(=O)(=O)c2c(Oc3ccc(F)cc3)cccc2O1,-7.5,·,·,·,·,·,·
Cc1cc(N2CCNC[C@H]2C)ccc1N1C[C@@H](C)O[C@@H](C)C1,-6.8,·,·,·,·,·,·
Cc1cc(S(=O)(=O)c2ccc(Cl)cc2)nc(S(=O)(=O)c2ccc(Cl)cc2)c1C#N,16.5*,·,·,·,·,11.2,0.3
Cc1ccc(C2(c3ccc(C)cc3)CC2C(=O)Nc2ccc([N+](=O)[O-])cc2O)cc1 (stereo not drawn),60.9*,16.0,21.7,33.0,14.4,21.5*,-1.7
CC(C)CCOc1ccc(C2=NNC(=O)CC2)cc1,26.2*,-5.4,3.5,4.7,-5.2,15.1*,0.6
CC(=O)Nc1ccc(S(=O)(=O)N(C)Cc2ccccc2)cc1,-2.7,5.9,20.1,-0.5,0.5,·,·
CC1CC(=O)NN=C1c1ccc(NCCO)c([N+](=O)[O-])c1 (stereo not drawn),64.3*,-9.3,59.4*,4.3,-11.4,71.2*,-0.2
COc1ccc(CCC(=O)Nc2cccc(S(=O)(=O)N3CCCCCC3)c2)cc1OC,-3.1,·,-0.6,-16.6,-12.0,·,·
C=CCO[C@H]1CN(C(=O)OC)[C@@H]2C[C@H]1Oc1ccccc12,-7.6,·,·,·,·,·,·
Nc1nnnn1/N=C\c1ccc(Cl)c([N+](=O)[O-])c1,18.0*,-5.2,65.0*,7.0,8.8,13.8*,0.1
CCOc1ncccc1C(=O)Nc1ccc2c(C)cc(=O)oc2c1,-2.8,-12.1,7.9,-18.8,1.1,·,·
Cc1ccc(S(=O)(=O)Nc2ccccc2N=Cc2ccc([N+](=O)[O-])cc2[N+](=O)[O-])cc1,-5.0,·,·,·,·,·,·
COc1ccc(CN2CCN(C(=O)c3ccc(S(=O)(=O)N4CCCCCC4)cc3)CC2)cc1,26.5*,·,·,·,·,90.4*,-0.6
CCCN1C(=O)c2n[nH]c(C)c2C1c1ccc2c(c1)OCO2 (stereo not drawn),-1.3,·,·,·,·,·,·
COCc1cccc(-c2csc(C(C)(O)c3ccc(OC)cc3)n2)c1 (stereo not drawn),-5.2,·,·,·,·,·,·
COc1ccc(CC(=O)OCc2cc3ccccc3[nH]c2=O)cc1,·,10.7,6.5,-11.4,-4.8,2.0,-0.1
CCCCn1c(N)c(N(CCOC)C(=O)c2cc(=O)[nH]c3ccccc23)c(=O)[nH]c1=O,-7.0,·,5.2,1.8,3.1,·,·
COc1cccc(COc2cc3ccccc3nc2C)c1,92.3*,18.0,33.0,5.0,14.8,102.6*,0.3
O=C(NN=C(c1ccccc1)c1ccccn1)c1ccccc1,12.7*,·,30.0,1.4,-1.2,39.4*,0.5
Cc1c(C(=O)NCc2ccc(Cl)c(Cl)c2)sc(=O)n1Cc1ccc(C(=O)N(C)C)cc1,0.8,·,·,·,·,·,·
COc1ccc(C(=O)N(C)[C@H]2C[C@H]3c4[nH]c5c(-c6ccccc6)cccc5c4CCN3C(=O)[C@H]2[C@H](C)O)cc1,-4.2,·,·,·,·,·,·
CSc1ccc(CN2CCN(Cc3ccc([N+](=O)[O-])cc3)CC2)cc1,84.3*,31.0*,28.7,-25.8,-5.1,103.9*,-0.3
COc1ccc(S(=O)(=O)N2CCCCCC2)cc1C(=O)Nc1ccc(C(=O)N(C)C)cc1,14.5*,·,·,·,·,5.4,-0.1
